Laboratory results published in ChEMBL document CHEMBL1132377 (J Med Chem, 1999).
Values after ≈ are worked out from the molar mass of the structure shown.

Key:
K562 = experiment: Cytotoxicity against […] leukemic cell line, by means of standard proliferation assay; type: functional, cell-based; conditions: Homo sapiens
[1] = molecular target: T1, Peptidyl-prolyl cis-trans isomerase FKBP1A (Homo sapiens, UniProt P62942); experiment: Compound was evaluated for its inhibitory effect on human FK506 binding protein 12 by means of protease-coupled PPIase assay
How it was run: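 Recombinant hFKBP12 (14 nM) preincubated ≥5 min with effectors (0.01–200 μM, diluted from DMSO stocks, organic solvent usually below 0.1% v/v) in 35 mM HEPES pH 7.8. Reaction started with Suc-Ala-Phe-Pro-Phe-pNA (24.0 μM); α-chymotrypsin (410 μg/mL) as isomer-specific protease; 4-nitroaniline release read at 390 nm, 10 °C. First-order k_enz derived; IC50 from concentration dependence; mean ± SD of three determinations.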

L929 = experiment: Cytotoxicity against mouse L-929 fibroblast cell line, by means of standard proliferation assay; type: functional, cell-based
[2] = molecular target: T1, Peptidyl-prolyl cis-trans isomerase FKBP1A; experiment: Inhibition constant(Ki) for inhibition of PPIase activity of human FK506 binding protein 12 (Conc=14 nM) of FKBPs family
How it was run: (§1)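 Protease-coupled PPIase assay with α-chymotrypsin 410 μg/mL and Suc-Ala-Phe-Pro-Phe-pNA 24.0 μM. Enzyme was preincubated at least 5 min with inhibitor (0.01–200 μM) in 35 mM HEPES pH 7.8, DMSO usually below 0.1%. 4-Nitroaniline release was read at 390 nm, 10 °C, and first-order k_enz derived. Ki came from nonlinear competitive-inhibition fit; mean ± SD of three.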

[3] = molecular target: Peptidyl-prolyl cis-trans isomerase NIMA-interacting 1 (Homo sapiens, UniProt Q13526); experiment: Inhibition constant(Ki) for inhibition of PPIase activity of human Peptidyl-prolyl cis-trans isomerase NIMA-interacting 1 (Conc=4 nM) of Parvulins family
How it was run: (§2)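 PPIase assay coupled to trypsin 210 μg/mL, using Suc-Ala-Phe-Pro-Arg-pNA 34.0 μM (SlyD) or Ac-Ala-Ala-Ser(P)-Pro-Arg-pNA 26.0 μM (hPin1). Enzyme was preincubated at least 5 min with inhibitor (0.01–200 μM) in 35 mM HEPES pH 7.8. Absorbance at 390 nm was followed at 10 °C, and first-order catalytic rate constants were fitted to a competitive model.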

[4] = Inhibition constant(Ki) for inhibition of PPIase activity of human Cyclophilin 18 (Conc=2 nM)
How it was run: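 hCyp18 was expressed recombinantly in E. coli and assayed for PPIase activity with α-chymotrypsin 410 μg/mL and Suc-Ala-Phe-Pro-Phe-pNA 24.0 μM. It was preincubated at least 5 min with 0.01–200 μM inhibitor in 35 mM HEPES pH 7.8. 4-Nitroaniline was monitored at 390 nm, 10 °C, and constants were obtained by competitive nonlinear fit.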

[5] = Inhibition constant(Ki) for inhibition of PPIase activity of Escherichia coli trigger factor (Conc=12 nM) of FKBPs family; how it was run: as §1
[6] = Inhibition constant(Ki) for inhibition of PPIase activity of Escherichia coli FK506 binding protein 26 (Conc=1 uM) of FKBPs family; how it was run: as §1
[7] = Inhibition constant(Ki) for inhibition of PPIase activity of Escherichia coli SlyD (Conc=2 uM) of FKBPs family; how it was run: as §2
[8] = Inhibition constant(Ki) for inhibition of PPIase activity of Escherichia coli parvulin (Conc=6 nM) of Parvulins sfamily
Rattus norvegicus [9] = experiment: Effect on Axonal Regeneration following sciatic nerve neurotomy at a dose of 1 mg/kg after 10 weeks; type: functional
How it was run: (§3)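 Sciatic nerve of left hind leg lesioned (neurotomy) in 4-month-old female HAN:Wist rats under intramuscular Rompun (16 mg/kg)/Ketavet (125 mg/kg) anesthesia. Functional recovery scored from walking behavior. EDL muscle weights of the lesioned left limb and the unlesioned right limb compared, with weights related to protein concentration. Weight differences expressed as percentages relative to placebo; mean ± SD of n animals.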

Rattus norvegicus [10] = experiment: Weight difference between EDL muscles of axotomized left hind limbs and corresponding right controls 10 weeks (dose=1 mg/kg); type: functional, Muscle tissue; how it was run: as §3
Rattus norvegicus [11] = experiment: Effect on Axonal Regeneration following sciatic nerve neurotomy at a dose of 30 mg/kg after 10 weeks; type: functional
How it was run: (§4)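 Left sciatic nerve cut (neurotomy) in 4-month-old female HAN:Wist rats under intramuscular Rompun/Ketavet anaesthesia. A single 30 mg/kg dose was applied at the lesion site. Walking behaviour was scored up to 8 or 10 weeks after surgery. Values are % increase in rate of functional recovery versus placebo-treated rats, given as mean ± SD of n animals.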

Rattus norvegicus [12] = experiment: Weight difference between EDL muscles of axotomized left hind limbs and corresponding right controls 8 weeks (dose=30 mg/kg); type: functional, Muscle tissue
How it was run: (§5)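 Female HAN:Wist rats (4 months old) underwent left sciatic neurotomy with 30 mg/kg given locally at the lesion. EDL muscles were taken at 8 or 10 weeks and weighed relative to protein concentration. The % weight difference, lesioned left versus intact right limb, was expressed relative to placebo controls. Values are mean ± SD of n animals.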

Rattus norvegicus [13] = experiment: Weight difference between EDL muscles of axotomized left hind limbs and corresponding right controls 10 weeks (dose=30 mg/kg); type: functional, Muscle tissue; how it was run: as §5
Rattus norvegicus [14] = experiment: Effect on Axonal Regeneration following sciatic nerve neurotomy at a dose of 30 mg/kg after 8 weeks; type: functional; how it was run: as §4

T1 sequence (P62942 whole entry): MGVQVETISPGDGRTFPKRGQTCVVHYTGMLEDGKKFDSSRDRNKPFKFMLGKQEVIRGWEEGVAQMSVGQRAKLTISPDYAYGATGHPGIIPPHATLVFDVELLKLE
Sequence of Peptidyl-prolyl cis-trans isomerase NIMA-interacting 1 (Q13526 whole entry): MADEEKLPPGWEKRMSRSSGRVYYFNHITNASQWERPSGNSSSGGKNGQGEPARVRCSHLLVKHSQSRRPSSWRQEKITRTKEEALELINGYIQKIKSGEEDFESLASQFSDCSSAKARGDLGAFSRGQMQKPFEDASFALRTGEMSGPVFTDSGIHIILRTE

Row | Compound | IC50 [1] [µM] | IC50 (K562) [µg/mL] | IC50 (L929) [µg/mL] | further results
1 | C[C@@H]1C[C@@H]([C@H](O)CC2CC(=O)NC(=O)C2)C(=O)[C@@H](C)C1 [CYCLOHEXIMIDE] | 3.6 | < 0.39 | < 0.39 | Ki [2]: 3.4 µM; Ki [3]: > 200 µM; Ki [4]: > 200 µM; Ki [5]: > 200 µM; Ki [6]: 10.3 µM; Ki [7]: > 200 µM; Ki [8]: 187 µM
2 | C=CC[C@@H]1/C=C(\C)C[C@H](C)C[C@H](OC)[C@H]2O[C@@](O)(C(=O)C(=O)N3CCCC[C@H]3C(=O)O[C@H](/C(C)=C/[C@@H]3CC[C@@H](O)[C@H](OC)C3)[C@H](C)[C@@H](O)CC1=O)[C@H](C)C[C@@H]2OC [TACROLIMUS ANHYDROUS] | – | – | – | Walking behaviour (Rattus norvegicus [9]): 100%; Weight difference (Rattus norvegicus [10]): 18%
3 | C[C@@H]1C[C@@H]([C@H](O)CC2CC(=O)N(CC(N)=O)C(=O)C2)C(=O)[C@@H](C)C1 | 21.6 | 4.6 (≈ 13.6 µM) | 5.3 (≈ 15.7 µM) | –
4 | CCOC(=O)CN1C(=O)CC(C[C@@H](O)[C@@H]2C[C@@H](C)C[C@H](C)C2=O)CC1=O | 4.4 | 64.9 (≈ 177 µM) | 76.7 (≈ 209 µM) | Walking behaviour (Rattus norvegicus [11]): 14%; Weight difference (Rattus norvegicus [12]): 20%; Weight difference (Rattus norvegicus [13]): 13%; Walking behaviour (Rattus norvegicus [14]): 46%

Further lines, with some results ahead:

Row | IC50 [1] [µM] | Compound | IC50 (K562) [µg/mL] | IC50 (L929) [µg/mL] | further results
5 | 124 | C[C@@H]1C[C@@H]([C@H](O)CC2CC(=O)N(C)C(=O)C2)C(=O)[C@@H](C)C1 | 133 (≈ 449 µM) | > 200 | –
6 | 117 | C[C@@H]1C[C@@H]([C@H](O)CC2CC(=O)N(Cc3ccccc3)C(=O)C2)C(=O)[C@@H](C)C1 | 81.6 (≈ 220 µM) | 135 (≈ 364 µM) | –
7 | 22.3 | CCOC(=O)CCCN1C(=O)CC(C[C@@H](O)[C@@H]2C[C@@H](C)C[C@H](C)C2=O)CC1=O | 109 (≈ 276 µM) | 145 (≈ 366 µM) | –
8 | > 200 | CC(=O)O[C@H](CC1CC(=O)NC(=O)C1)[C@@H]1C[C@@H](C)C[C@H](C)C1=O | 1.1 (≈ 3.4 µM) | 9.3 (≈ 28.8 µM) | –
9 | > 200 | CCOC(=O)CN1C(=O)CC(C[C@@H](OC(=O)NC23C[C@H]4C[C@@H](C2)C[C@@H](C3)C4)[C@@H]2C[C@@H](C)C[C@H](C)C2=O)CC1=O | – | – | –
10 | 68.2 | C[C@@H]1C[C@@H]([C@H](O)CC2CC(=O)N(Cc3ccc(C#N)cc3)C(=O)C2)C(=O)[C@@H](C)C1 | 0.8 (≈ 2.02 µM) | 1.4 (≈ 3.53 µM) | –
11 | 177 | C[C@@H]1C[C@@H]([C@H](O)CC2CC(=O)NC(=O)C2)/C(=N\O)[C@@H](C)C1 | 116 (≈ 393 µM) | 86.9 (≈ 293 µM) | –
